Experiment [1] concerns the target T1, 3-phosphoinositide-dependent protein kinase 1 (Homo sapiens) (UniProt O15530).
T1 sequence (whole entry): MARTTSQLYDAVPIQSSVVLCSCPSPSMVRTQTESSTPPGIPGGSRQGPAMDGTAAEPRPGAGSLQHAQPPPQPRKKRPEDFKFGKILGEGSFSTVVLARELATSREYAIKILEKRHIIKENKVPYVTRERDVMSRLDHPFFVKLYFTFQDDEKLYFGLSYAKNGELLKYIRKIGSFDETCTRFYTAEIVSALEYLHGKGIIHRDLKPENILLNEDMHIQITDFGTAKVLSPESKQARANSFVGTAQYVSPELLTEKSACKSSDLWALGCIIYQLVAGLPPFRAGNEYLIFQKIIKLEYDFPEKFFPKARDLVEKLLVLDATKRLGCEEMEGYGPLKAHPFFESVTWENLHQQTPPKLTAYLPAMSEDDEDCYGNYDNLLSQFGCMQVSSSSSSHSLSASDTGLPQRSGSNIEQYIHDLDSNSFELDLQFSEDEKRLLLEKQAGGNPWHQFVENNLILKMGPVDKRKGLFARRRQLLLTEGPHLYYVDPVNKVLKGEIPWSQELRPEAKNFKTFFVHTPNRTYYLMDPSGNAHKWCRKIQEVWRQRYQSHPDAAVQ
As to the kind of experiment: Inhibition of PDPK1 at 1 uM.

Experiment [2] concerns the target T2, Serine/threonine-protein kinase tousled-like 1 (Homo sapiens) (UniProt Q9UKI8).
T2 sequence (whole entry): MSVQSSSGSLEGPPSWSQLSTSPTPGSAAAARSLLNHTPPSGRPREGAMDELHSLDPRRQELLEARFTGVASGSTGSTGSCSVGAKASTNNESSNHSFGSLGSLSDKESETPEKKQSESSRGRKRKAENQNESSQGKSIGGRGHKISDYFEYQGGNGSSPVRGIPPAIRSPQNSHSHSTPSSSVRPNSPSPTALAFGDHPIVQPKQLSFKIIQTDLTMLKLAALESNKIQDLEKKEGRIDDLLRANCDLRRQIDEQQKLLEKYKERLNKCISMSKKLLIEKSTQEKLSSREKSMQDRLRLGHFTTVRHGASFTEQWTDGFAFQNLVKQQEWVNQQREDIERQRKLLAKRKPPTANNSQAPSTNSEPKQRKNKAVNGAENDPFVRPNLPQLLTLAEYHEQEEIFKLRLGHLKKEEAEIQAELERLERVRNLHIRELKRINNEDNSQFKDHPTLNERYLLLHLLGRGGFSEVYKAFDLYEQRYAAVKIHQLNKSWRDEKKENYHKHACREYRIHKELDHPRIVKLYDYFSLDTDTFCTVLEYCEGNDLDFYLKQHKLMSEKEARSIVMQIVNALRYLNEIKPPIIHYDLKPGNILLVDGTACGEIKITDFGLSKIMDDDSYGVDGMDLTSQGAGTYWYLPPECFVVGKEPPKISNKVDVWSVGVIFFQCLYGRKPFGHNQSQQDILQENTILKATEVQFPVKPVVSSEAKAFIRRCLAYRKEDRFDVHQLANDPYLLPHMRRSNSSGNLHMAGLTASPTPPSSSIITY
The experiment in a line: Inhibition of TLK1 at 1 uM.

The target of experiment [3] is Atypical kinase COQ8A, mitochondrial (Homo sapiens) (UniProt Q8NI60). As to the kind of experiment: Inhibition of ADCK3 at 1 uM. A digest of the protocol: (§1)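 Ambit KINOMEscan screen at a single concentration across a 250–400 kinase panel, recorded as percent inhibition. Selectivity was expressed as S(90), the fraction of kinases inhibited >90%.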
Chain of Atypical kinase COQ8A, mitochondrial (Homo sapiens) (Q8NI60 163-647 limits assumed): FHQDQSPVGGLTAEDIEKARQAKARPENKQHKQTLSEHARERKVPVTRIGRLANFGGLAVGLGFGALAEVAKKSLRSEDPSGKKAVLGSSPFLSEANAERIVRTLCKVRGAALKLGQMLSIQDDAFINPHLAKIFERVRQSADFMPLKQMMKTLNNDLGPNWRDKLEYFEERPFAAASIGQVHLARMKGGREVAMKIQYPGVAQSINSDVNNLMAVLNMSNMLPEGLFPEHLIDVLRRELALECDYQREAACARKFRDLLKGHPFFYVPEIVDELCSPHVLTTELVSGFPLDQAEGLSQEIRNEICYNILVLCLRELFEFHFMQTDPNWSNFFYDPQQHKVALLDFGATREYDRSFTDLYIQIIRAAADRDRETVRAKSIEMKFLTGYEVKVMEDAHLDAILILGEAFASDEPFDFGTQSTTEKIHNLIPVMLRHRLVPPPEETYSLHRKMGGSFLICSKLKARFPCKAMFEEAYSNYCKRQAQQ
For experiment [4], the target named is Calcium/calmodulin-dependent protein kinase type 1D (Homo sapiens) (UniProt Q8IU85). The experiment in a line: Inhibition of CAMK1D at 1 uM. Summed up: as §1
Chain of Calcium/calmodulin-dependent protein kinase type 1D (Homo sapiens) (Q8IU85 whole entry, looked up, the tested form may be a part): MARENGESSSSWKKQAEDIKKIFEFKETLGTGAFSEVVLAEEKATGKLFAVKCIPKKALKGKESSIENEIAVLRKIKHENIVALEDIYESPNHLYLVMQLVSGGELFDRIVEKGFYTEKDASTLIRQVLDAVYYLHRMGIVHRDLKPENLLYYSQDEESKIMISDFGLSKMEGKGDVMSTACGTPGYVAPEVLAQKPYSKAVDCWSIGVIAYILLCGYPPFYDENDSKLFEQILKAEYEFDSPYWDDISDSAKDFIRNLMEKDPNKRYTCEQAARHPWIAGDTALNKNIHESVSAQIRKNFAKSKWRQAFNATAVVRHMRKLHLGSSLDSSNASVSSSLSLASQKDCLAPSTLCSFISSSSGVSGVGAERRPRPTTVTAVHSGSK
Experiment [5] has as its target Tyrosine-protein kinase JAK1 (Homo sapiens) (UniProt P23458). The experiment in a line: Inhibition of JAK1 JH1 catalytic domain at 1 uM. Summed up: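 Single-concentration screen on the Ambit KINOMEscan platform, run against a panel of 250–400 kinases. Per-kinase inhibition was also summarized as S(90), the fraction of kinases inhibited by more than 90%.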
In experiment [6] the target is T3, Serine/threonine-protein kinase 4 (Homo sapiens) (UniProt Q13043).
T3 sequence (whole entry): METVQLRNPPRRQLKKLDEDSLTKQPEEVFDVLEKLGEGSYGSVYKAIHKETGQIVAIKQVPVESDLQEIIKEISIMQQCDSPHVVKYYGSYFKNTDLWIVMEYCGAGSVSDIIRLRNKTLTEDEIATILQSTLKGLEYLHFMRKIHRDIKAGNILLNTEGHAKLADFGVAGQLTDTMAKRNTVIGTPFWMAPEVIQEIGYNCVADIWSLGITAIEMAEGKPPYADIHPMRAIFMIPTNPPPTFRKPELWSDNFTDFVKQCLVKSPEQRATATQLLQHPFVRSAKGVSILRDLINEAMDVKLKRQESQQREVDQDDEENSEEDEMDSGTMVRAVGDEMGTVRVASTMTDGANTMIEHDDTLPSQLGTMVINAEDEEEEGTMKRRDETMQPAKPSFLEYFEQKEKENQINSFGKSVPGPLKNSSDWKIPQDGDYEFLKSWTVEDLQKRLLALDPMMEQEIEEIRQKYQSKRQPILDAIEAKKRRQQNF
As to the kind of experiment: Inhibition of MST1 at 1 uM.

Experiment [7] deals with T4, Mitogen-activated protein kinase kinase kinase kinase 2 (Homo sapiens) (UniProt Q12851).
T4 sequence (whole entry): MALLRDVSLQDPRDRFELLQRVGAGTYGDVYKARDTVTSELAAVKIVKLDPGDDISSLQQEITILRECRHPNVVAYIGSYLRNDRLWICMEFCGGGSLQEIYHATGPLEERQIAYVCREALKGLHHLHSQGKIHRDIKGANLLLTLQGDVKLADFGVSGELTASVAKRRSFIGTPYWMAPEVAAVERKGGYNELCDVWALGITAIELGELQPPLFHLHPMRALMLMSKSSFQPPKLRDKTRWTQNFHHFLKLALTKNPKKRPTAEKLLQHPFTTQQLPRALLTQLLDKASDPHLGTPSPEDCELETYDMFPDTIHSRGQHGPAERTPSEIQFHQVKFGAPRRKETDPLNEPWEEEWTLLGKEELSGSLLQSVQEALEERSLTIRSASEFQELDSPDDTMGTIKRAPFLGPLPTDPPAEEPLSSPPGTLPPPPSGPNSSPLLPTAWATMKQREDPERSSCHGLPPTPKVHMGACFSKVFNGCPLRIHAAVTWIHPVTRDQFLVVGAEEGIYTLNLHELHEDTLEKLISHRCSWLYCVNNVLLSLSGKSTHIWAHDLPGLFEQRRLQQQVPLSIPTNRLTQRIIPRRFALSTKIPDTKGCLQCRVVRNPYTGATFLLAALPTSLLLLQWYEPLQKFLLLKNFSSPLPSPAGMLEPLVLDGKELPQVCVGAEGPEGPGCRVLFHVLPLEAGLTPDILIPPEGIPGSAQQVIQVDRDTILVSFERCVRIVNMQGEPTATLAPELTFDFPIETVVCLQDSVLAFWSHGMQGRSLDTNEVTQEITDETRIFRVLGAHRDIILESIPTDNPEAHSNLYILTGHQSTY
The experiment in a line: Inhibition of MAP4K2 at 1 uM.

Some results are limits rather than exact numbers.

Experimental findings from ChEMBL document CHEMBL1165965, “Synthesis and structure-activity relationships of 1,2,3,4-tetrahydropyrido[2,3-b]pyrazines as potent and selective inhibitors of the anaplastic lymphoma kinase” (Bioorg Med Chem, 2010) are described below.

Chain of Tyrosine-protein kinase JAK1 (Homo sapiens) (P23458 whole entry, the tested form may be a part): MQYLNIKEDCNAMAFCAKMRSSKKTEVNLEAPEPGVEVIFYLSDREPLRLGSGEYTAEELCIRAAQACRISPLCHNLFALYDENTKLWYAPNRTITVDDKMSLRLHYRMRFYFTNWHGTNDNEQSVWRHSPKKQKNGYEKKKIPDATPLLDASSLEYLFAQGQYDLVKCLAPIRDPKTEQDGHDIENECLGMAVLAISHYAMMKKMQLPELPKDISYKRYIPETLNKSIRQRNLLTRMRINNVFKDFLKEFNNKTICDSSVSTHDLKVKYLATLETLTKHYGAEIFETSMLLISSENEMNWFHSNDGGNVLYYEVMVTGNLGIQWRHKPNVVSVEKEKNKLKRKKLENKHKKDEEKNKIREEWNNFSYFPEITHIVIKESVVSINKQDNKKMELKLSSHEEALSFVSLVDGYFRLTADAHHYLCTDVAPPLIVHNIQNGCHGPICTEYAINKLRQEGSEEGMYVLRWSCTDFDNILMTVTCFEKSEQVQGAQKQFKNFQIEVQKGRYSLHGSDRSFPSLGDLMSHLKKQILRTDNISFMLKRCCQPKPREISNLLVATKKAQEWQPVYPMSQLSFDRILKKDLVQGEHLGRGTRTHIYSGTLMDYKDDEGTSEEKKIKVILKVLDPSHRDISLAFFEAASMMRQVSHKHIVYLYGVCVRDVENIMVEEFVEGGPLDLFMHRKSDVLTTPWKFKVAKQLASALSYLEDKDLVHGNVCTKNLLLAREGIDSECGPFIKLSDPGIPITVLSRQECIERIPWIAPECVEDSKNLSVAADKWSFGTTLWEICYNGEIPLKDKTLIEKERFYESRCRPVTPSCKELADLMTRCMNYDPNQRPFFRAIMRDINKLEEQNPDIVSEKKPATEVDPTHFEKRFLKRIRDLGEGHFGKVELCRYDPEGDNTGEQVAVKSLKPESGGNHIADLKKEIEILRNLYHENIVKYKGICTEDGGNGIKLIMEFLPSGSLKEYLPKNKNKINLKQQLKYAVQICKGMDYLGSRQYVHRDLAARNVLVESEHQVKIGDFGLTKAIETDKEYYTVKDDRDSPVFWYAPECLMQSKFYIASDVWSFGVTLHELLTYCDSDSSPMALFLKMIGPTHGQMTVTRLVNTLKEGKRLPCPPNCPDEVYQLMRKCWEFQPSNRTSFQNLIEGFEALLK

Regarding `O=C(c1ccc(-c2cnc3c(c2)N(Cc2cc(Cl)ccc2C(F)(F)F)CCN3)cc1)N1CCCCC1`, the inhibition in experiment [1], in experiment [2], in experiment [3], in experiment [4] and in experiment [5] was less than 50% throughout.
Consider `CN1CCN(c2ccc(-c3cnc4c(c3)N(Cc3c(F)ccc(F)c3Cl)CCN4)cn2)CC1`, for which the inhibition was less than 50% in experiment [1]; less than 50% in experiment [6]; less than 50% in experiment [2]; less than 50% in experiment [3]; less than 50% in experiment [4]; 92% in experiment [7]. Also, in experiment [5], the inhibition was less than 50%.
For `COC1CCN(C(=O)c2ccc(-c3cnc4c(c3)N(Cc3cc(Cl)ccc3C(F)(F)F)CCN4)cc2)CC1`, the inhibition in experiment [1], in experiment [2], in experiment [3], in experiment [4] and in experiment [5] was less than 50% throughout.
Turning to `O=C(O)c1ccc(-c2cnc3c(c2)N(Cc2cc(Cl)ccc2C(F)(F)F)CCN3)cc1`, the inhibition in experiment [1], in experiment [2], in experiment [3] and in experiment [4] was less than 50% each time.
On to `FC(F)(F)c1ccc(Cl)cc1CN1CCNc2ncc(-c3ccnc(N4CCNCC4)c3)cc21`, for which the inhibition in experiment [1] is less than 50%; in experiment [6], 73%; in experiment [2] it was less than 50%; in experiment [3] it was less than 50%; in experiment [4], less than 50%; in experiment [7], 70%. Further, the inhibition in experiment [5] came out at 78%.
Turning to `CN1CCN(c2ccc(-c3cnc4c(c3)N(Cc3cc(Cl)ccc3Cl)CCN4)cn2)CC1`, the inhibition in experiment [1], in experiment [6], in experiment [2], in experiment [3], in experiment [4] and in experiment [7] was less than 50% each time. In addition, the inhibition in experiment [5] is 89%.
For the compound `O=C(c1ccc(-c2cnc3c(c2)N(Cc2cc(Cl)ccc2C(F)(F)F)CCN3)cc1)N1CCC(N2CCCC2)CC1`, the inhibition in experiment [1], in experiment [2], in experiment [3], in experiment [4] and in experiment [5] was less than 50% in each case.
As to `CN1CCN(c2ccc(-c3cnc4c(c3)N(Cc3cc(Cl)ccc3C(F)(F)F)CCN4)cn2)CC1`, the inhibition in experiment [1], in experiment [6], in experiment [2], in experiment [3], in experiment [4] and in experiment [7] was less than 50% throughout. This compound registered an inhibition in experiment [5] of 93%.
Take `CC(=O)N1CCN(c2cc(-c3cnc4c(c3)N(Cc3cc(Cl)ccc3C(F)(F)F)CCN4)ccn2)CC1`: the inhibition in experiment [1], in experiment [6], in experiment [2], in experiment [3], in experiment [4] and in experiment [7] was less than 50% in each case. In experiment [5], this compound came in with an inhibition of 96%.
In the case of `CN1CCN(c2ccc(-c3cnc4c(c3)N(Cc3cc(F)ccc3F)CCN4)cn2)CC1`, the inhibition in experiment [1] is less than 50%; in experiment [6] it was less than 50%; in experiment [2], less than 50%; in experiment [3], less than 50%; in experiment [4] it was less than 50%; in experiment [7], 70%. The inhibition in experiment [5] was 88%.

One may read the inhibition as the drop in the measured response relative to a control, in per cent.
